Source: ChEMBL document CHEMBL1154606 (J Med Chem, 2009)
Where a SMILES comes first, the peptide text is derived from it. [ ]: non-standard residue; d: D form. NMeF = CN[C@@H](Cc1ccccc1)C(=O)O

Experiments:
[1] = target: T1, Neuromedin-K receptor (Cavia porcellus, UniProt P30098); assay: Agonist activity at guinea pig NK3 receptor expressed in cells assessed as accumulation of [3H]inositol phosphate; type: functional, cell-based
T1 sequence (P30098 whole entry): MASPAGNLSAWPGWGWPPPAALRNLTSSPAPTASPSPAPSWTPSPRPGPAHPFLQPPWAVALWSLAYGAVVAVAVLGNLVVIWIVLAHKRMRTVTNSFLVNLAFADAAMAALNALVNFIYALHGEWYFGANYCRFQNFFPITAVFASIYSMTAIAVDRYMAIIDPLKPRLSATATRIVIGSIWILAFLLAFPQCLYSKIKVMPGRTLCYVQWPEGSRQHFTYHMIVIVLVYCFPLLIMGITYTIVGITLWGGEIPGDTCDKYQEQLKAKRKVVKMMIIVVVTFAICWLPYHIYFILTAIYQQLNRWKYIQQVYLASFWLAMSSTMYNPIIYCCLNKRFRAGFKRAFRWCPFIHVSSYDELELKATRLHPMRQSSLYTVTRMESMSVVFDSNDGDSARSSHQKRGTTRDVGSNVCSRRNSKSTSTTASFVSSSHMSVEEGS
Outline: (§1)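 At 48 h, preincubated 10 min at RT in HBSS/20 mM HEPES pH 7.4 with 8 mM LiCl, then stimulated with [MePhe⁷]NKB (0.1 nM–10 μM) for 45 min at 37 °C. Inositol phosphates were extracted with formic acid, captured on yttrium silicate beads and counted. EC50 and Hill slope were derived.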

[2] = target: T2, Neuromedin-K receptor (Homo sapiens, UniProt P29371); assay: Binding affinity to human NK3 receptor
T2 sequence (P29371 whole entry): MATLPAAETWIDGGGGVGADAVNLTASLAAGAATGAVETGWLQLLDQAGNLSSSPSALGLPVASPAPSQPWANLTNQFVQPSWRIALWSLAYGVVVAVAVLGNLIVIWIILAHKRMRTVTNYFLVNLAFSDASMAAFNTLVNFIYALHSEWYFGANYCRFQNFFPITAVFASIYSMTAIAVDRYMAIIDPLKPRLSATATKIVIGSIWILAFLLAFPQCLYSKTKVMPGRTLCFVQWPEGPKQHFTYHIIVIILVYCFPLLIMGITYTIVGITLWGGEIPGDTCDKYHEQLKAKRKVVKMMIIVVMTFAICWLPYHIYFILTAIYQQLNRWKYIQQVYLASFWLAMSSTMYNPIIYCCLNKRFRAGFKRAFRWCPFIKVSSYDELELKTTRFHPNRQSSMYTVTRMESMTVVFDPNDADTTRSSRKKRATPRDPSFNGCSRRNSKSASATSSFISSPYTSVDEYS

[3] = target: T3, Substance-K receptor (Homo sapiens, UniProt P21452); assay: Binding affinity to human NK2 receptor
T3 sequence (P21452 whole entry): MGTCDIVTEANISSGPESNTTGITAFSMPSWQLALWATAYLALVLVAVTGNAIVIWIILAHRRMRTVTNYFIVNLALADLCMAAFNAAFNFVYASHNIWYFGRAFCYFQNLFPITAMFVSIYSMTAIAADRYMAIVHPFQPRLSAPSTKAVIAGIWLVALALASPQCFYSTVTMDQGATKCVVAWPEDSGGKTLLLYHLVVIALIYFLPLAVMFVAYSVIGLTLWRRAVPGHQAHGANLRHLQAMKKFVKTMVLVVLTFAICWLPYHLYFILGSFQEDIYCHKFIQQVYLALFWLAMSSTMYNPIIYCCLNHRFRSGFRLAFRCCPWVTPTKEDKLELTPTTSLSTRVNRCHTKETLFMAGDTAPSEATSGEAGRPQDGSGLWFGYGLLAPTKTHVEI

[4] = target: T2, Neuromedin-K receptor; assay: Agonist activity at human NK3 receptor expressed in cells assessed as accumulation of [3H]inositol phosphate; type: functional, cell-based; outline: as §1
[5] = target: T3, Substance-K receptor; assay: Displacement of [3H]SR48968 from human recombinant NK2 receptor expressed in HEK293 cells; type: cell-based
Outline: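 hNK2 membranes from transient HEK293 (2.5 μg protein/well) in 50 mM Tris-HCl, 3 mM MnCl2, 4 μg/mL chymostatin, 0.04% BSA, pH 7.4. Incubated with 0.32 nM [³H]SR 48968 plus 10 inhibitor concentrations (0.0003–10 μM) for 75 min at RT. Ki by Cheng-Prusoff; three experiments in duplicate.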

[6] = target: T1, Neuromedin-K receptor; assay: Displacement of [3H]osanetant from guinea pig recombinant NK3 receptor expressed in HEK293 cells; type: cell-based
Outline: (§2)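 Membranes from transiently transfected HEK293 cells (5 μg protein/well) in 50 mM Tris-HCl, 4 mM MnCl2, 1 μM phosphoramidon, 0.1% BSA, pH 7.4. Nonspecific binding defined with 10 μM competitor. Filtered on GF/C. Ki by Cheng-Prusoff; three experiments in duplicate.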

[7] = target: T2, Neuromedin-K receptor; assay: Displacement of [3H]osanetant from human recombinant NK3 receptor expressed in HEK293 cells; type: cell-based
Outline: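 Membranes from transiently transfected HEK293 cells (5 μg protein/well) in 50 mM Tris-HCl, 4 mM MnCl2, 1 μM phosphoramidon, 0.1% BSA, pH 7.4. […] Nonspecific binding defined with 10 μM competitor. Filtered on GF/C. Ki by Cheng-Prusoff; three experiments in duplicate.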

[8] = target: T2, Neuromedin-K receptor; assay: Antagonist activity at wild type human NK3 receptor expressed in HEK293 cells assessed as inhibition of [MePhe7]NKB-induced accumulation of [3H]inositol phosphate; type: functional, cell-based; conditions: read-out: pA2 (converted)
Outline: (§3)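 HEK293 cells transiently transfected with NK3 receptor, labeled with myo-[³H]-inositol and assayed 48 h post-transfection in HBSS/HEPES pH 7.4 with 8 mM LiCl. Fixed antagonist concentrations were preincubated 20 min at 37 °C, then [MePhe⁷]NKB (0.1 nM–10 μM) was added for 45 min at 37 °C. [³H]IP was captured on yttrium silicate beads. Agonist EC50 shifts gave dose ratios for Schild regression. Six curves from three transfections.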

[9] = target: Substance-P receptor (Homo sapiens, UniProt P25103); assay: Displacement of [3H]substance P from human recombinant NK1 receptor expressed in HEK293 cells; type: cell-based
Sequence of Substance-P receptor (P25103 whole entry): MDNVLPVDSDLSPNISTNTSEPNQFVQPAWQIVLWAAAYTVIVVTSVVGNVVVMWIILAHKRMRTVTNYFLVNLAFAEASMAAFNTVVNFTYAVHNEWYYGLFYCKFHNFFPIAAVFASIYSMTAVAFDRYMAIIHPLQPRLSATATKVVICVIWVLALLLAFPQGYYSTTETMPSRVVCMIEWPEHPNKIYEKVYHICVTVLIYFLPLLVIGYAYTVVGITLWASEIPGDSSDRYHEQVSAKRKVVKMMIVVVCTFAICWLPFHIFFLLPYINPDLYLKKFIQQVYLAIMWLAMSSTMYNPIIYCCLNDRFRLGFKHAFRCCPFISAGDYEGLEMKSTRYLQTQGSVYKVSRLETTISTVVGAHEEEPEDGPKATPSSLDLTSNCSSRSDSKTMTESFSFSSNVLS
Outline: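 hNK1 membranes from transient HEK293 (2.5 μg protein/well) in 50 mM HEPES, 3 mM MnCl2, 2 μM phosphoramidon, 16.8 μM leupeptin, 0.04% BSA, pH 7.4. Incubated with 0.6 nM [³H]substance P plus 10 inhibitor concentrations (0.0003–10 μM) for 75 min at RT. Nonspecific binding defined with 10 μM CP-96,345. Ki by Cheng-Prusoff; three experiments in duplicate.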

[10] = target: T4, Neuromedin-K receptor (Cavia porcellus, UniProt P30098); assay: Displacement of [3H]osanetant from guinea pig recombinant NK3 receptor A1142.58T expressed in HEK293 cells; type: cell-based; outline: as §2
[11] = target: T4, Neuromedin-K receptor; assay: Antagonist activity at […] guinea pig NK3 receptor A1142.58T mutant expressed in HEK293 cells assessed as inhibition of [MePhe7]NKB-induced accumulation of [3H]inositol phosphate; type: functional, cell-based; outline: as §3
[12] = system: Neurokinin 3 receptor (Cavia porcellus); assay: Equilibrium binding affinity to guinea pig NK3 receptor A1142.58T mutant expressed in HEK293 cells
[13] = target: T5, Neuromedin-K receptor (Cavia porcellus) (UniProt P30098); conditions: HEK293
T5 sequence (whole entry): T1 sequence (P30098 whole entry)

[14] = target: T6, Neuromedin-K receptor (Homo sapiens) (UniProt P29371); conditions: HEK293
T6 sequence (whole entry): T2 sequence (P29371 whole entry)

[15] = target: T5, Neuromedin-K receptor (Cavia porcellus); conditions: HEK293; remark: listed apart in the source
[16] = target: T6, Neuromedin-K receptor (Homo sapiens); conditions: HEK293; remark: listed apart in the source
[17] = target: T1, Neuromedin-K receptor; assay: Antagonist activity at wild type guinea pig NK3 receptor expressed in HEK293 cells assessed as inhibition of [MePhe7]NKB-induced accumulation of [3H]inositol phosphate; type: functional, cell-based; conditions: read-out: pA2 (converted); outline: as §3

Compound	EC50 [1] [nM]	Ki [2] [nM]	Ki [3] [nM]	EC50 [4] [nM]	Ki [5] [nM]	Ki [6] [nM]	Ki [7] [nM]	Kb [8] [nM]	Ki [9] [nM]	Ki [10] [nM]	pA2 [11]	T1/2 [13] [min]	T1/2 [14] [min]	T1/2 [15] [min]	T1/2 [16] [min]	Kb [17] [nM]	Kd [12] [nM]
CSCC[C@H](NC(=O)[C@H](CC(C)C)NC(=O)CNC(=O)[C@H](Cc1ccccc1)N(C)C(=O)[C@H](Cc1ccccc1)NC(=O)[C@H](Cc1ccccc1)NC(=O)[C@H](CC(=O)O)NC(=O)[C@H](Cc1cnc[nH]1)NC(=O)[C@H](CCSC)NC(=O)[C@@H](N)CC(=O)O)C(N)=O (H-DMHDFF[NMeF]GLM-NH2)	0.6	0.3	1600	0.6													
CC(=O)N(C)C1CCN(CCC(C)(C(=O)N(C)Cc2ccc(F)c(C(F)(F)F)c2)c2ccc(Cl)c(Cl)c2)CC1 (stereo unspecified)					515	3.5	3.1	7.76	152	2.7	7.83						
CN(Cc1ccc(F)c(C(F)(F)F)c1)C(=O)C(C)(CCN1CCC(N2CCCC2=O)CC1)c1ccc(Cl)c(Cl)c1 (stereo unspecified)					109	1.6	0.8	8.91	182	1.8	7.96						

Second part, led by results:

EC50 [1] [nM]	Ki [2] [nM]	Ki [3] [nM]	EC50 [4] [nM]	Ki [5] [nM]	Ki [6] [nM]	Ki [7] [nM]	Kb [8] [nM]	Ki [9] [nM]	Ki [10] [nM]	pA2 [11]	T1/2 [13] [min]	T1/2 [14] [min]	T1/2 [15] [min]	T1/2 [16] [min]	Kb [17] [nM]	Compound	Kd [12] [nM]
											10.2	10.1	31.5	4.01		CC(=O)N(C)C1(c2ccccc2)CCN(CCC[C@]2(c3ccc(Cl)c(Cl)c3)CCCN(C(=O)c3ccccc3)C2)CC1 [OSANETANT]	0.08
				953	8	10.4	18.2	70.9	11.9	7.53					24	CC(=O)N(C)C1CCN(CCC(C)(C(=O)N(C)Cc2ccccc2Cl)c2ccc(Cl)c(Cl)c2)CC1 (stereo unspecified)	
